From ChEMBL document CHEMBL4138098, “Synthesis and pharmacological evaluation of neurosteroid photoaffinity ligands” (Eur J Med Chem, 2017)
Active and inactive are the calls of the source. The calls are words filed in the database; no cut-off is given here.

What was measured:
[1] = target: GABA-A receptor; alpha-1/beta-2/gamma-2 (Homo sapiens) (UniProt P14867+P47870+P18507); experiment: Positive allosteric modulation of human GABAA receptor alpha1beta2gamma2L expressed in Xenopus laevis oocytes assessed as potentiation of GABA chloride current up to 100 uM incubated for 15 to 25 secs by two-electrode voltage clamp assay relative to control; format: cell-based
In short: (§1)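 Xenopus laevis oocytes injected with ~100 ng cRNA of human α1, β2, γ2L (1:1:2). Two-electrode voltage clamp at −50 mV, room temperature, perfused with ND96 pH 7.5. Compound diluted from DMSO stock into ND96 (≤1% DMSO final). Applied 15–25 s with ~3 min washes.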

[2] = target: T1, GABA-A receptor; alpha-1/beta-2/gamma-2 (Homo sapiens, UniProt P14867+P18507+P47870); experiment: Positive allosteric modulation of human GABAA receptor alpha1beta2gamma2L expressed in Xenopus laevis oocytes assessed as potentiation of GABA chloride current incubated for 15 to 25 secs by two-electrode voltage clamp assay; format: cell-based; in short: as §1
T1 sequence (P14867 whole entry): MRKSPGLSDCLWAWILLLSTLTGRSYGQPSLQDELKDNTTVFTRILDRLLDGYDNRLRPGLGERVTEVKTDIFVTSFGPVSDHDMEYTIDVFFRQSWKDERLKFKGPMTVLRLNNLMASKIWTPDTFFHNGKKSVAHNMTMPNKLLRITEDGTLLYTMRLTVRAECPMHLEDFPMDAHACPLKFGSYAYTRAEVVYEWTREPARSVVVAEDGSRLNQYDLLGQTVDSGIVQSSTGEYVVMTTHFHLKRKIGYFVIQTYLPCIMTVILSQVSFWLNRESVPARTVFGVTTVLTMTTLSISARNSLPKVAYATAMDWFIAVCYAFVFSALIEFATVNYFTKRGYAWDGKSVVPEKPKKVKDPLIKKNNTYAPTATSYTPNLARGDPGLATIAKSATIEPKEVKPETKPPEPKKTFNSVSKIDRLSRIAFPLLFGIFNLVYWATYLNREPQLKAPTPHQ
T1 sequence (P47870 whole entry): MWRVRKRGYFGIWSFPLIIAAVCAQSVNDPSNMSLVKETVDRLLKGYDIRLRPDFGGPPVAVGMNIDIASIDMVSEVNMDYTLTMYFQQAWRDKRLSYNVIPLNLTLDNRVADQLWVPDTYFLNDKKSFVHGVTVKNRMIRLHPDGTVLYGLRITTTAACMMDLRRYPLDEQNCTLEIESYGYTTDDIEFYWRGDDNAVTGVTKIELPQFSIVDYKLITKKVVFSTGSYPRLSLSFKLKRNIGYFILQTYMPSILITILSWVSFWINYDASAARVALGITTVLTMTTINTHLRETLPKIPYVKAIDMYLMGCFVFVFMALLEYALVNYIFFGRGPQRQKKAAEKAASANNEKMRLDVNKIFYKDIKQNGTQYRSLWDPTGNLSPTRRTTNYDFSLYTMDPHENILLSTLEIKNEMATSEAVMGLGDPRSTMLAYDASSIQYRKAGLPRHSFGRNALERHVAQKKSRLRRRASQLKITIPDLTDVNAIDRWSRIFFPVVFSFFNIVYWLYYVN
T1 sequence (P18507 whole entry): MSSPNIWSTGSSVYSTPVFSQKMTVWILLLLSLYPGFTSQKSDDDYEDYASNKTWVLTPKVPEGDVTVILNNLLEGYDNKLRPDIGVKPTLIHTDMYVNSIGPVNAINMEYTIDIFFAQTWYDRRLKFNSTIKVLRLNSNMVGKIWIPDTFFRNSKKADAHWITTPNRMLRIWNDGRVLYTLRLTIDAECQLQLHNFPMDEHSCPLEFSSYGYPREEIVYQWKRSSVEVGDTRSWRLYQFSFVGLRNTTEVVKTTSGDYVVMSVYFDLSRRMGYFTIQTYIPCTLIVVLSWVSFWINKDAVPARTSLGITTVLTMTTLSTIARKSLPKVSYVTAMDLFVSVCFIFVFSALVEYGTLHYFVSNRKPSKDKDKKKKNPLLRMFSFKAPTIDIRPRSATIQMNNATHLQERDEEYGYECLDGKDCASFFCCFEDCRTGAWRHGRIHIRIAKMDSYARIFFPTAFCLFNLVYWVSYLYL

[3] = test system: Anura; experiment: Anesthetic activity in tadpole assessed as loss of righting reflexes at 0.01 to 1 uM pretreated with tadpole followed by compound washout and transfer to fresh water measured up to 1 hr; format: functional, organism-based
[4] = target: T2, GABA-A receptor; alpha-1/beta-3/gamma-2 (Homo sapiens) (UniProt P14867+P18507+P28472); experiment: Binding affinity to human GABAA receptor alpha1beta3gamma2 expressed in HEK293 TetR cells assessed as photolabeling at 0.7 uM after 30 mins in presence of 100 uM bicuculline by coomassie blue staining based fluorographic method; format: cell-based; conditions: tested as the 3H-labelled form
[5] = test system: Anura; experiment: Potency index, ratio of Alphaxalone EC50 to compound EC50 for anesthetic activity in tadpole; format: functional
[6] = target: T2, GABA-A receptor; alpha-1/beta-3/gamma-2 (Homo sapiens); experiment: Binding affinity to human GABAA receptor alpha1beta3gamma2 expressed in HEK293 TetR cells assessed as photolabeling at 0.7 uM after 30 mins in presence of 300 uM GABA and 30 uM alphaxalone by coomassie blue staining based fluorographic method; format: cell-based; conditions: tested as the 3H-labelled form
[7] = target: T2, GABA-A receptor; alpha-1/beta-3/gamma-2 (Homo sapiens); experiment: Induction of [3H]azietomidate photoincorporation at human GABAA receptor alpha1beta3gamma2 expressed in HEK293 TetR cells at 0.3 to 1 uM after 30 mins by liquid scintillation counting method; format: cell-based
In short: (§2)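 Radioligand resuspended 30 min at 4°C; unlabeled steroid added (0.5% methanol final), 30 min at 4°C. Irradiated 30 min on ice at 365 nm. SDS-PAGE; stained subunit bands excised and counted by liquid scintillation; duplicates, means and ranges.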

[8] = target: T2, GABA-A receptor; alpha-1/beta-3/gamma-2 (Homo sapiens); experiment: (§3) Displacement of [3H]muscimol from human GABAA receptor alpha1beta3gamma2 expressed in HEK293 TetR cell membranes after 1 hr by liquid scintillation counting method
In short: (§4)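 Membranes from HEK293 TetR cells expressing human α1β3γ2 GABAA receptor (200 μg protein) in 10 mM phosphate pH 7.4, 200 mM KCl, 1 mM EDTA. Filtered on PEI-treated GF/B filters, washed cold, scintillation counted. Triplicates, mean ± SD.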

[9] = target: T3, GABA-A receptor; alpha-1/beta-3/gamma-2 (Homo sapiens, UniProt P14867+P18507+P28472); experiment: as §3; in short: as §4
T3 sequence (P14867 whole entry): T1 sequence (P14867 whole entry)
T3 sequence (P18507 whole entry): T1 sequence (P18507 whole entry)
T3 sequence (P28472 whole entry): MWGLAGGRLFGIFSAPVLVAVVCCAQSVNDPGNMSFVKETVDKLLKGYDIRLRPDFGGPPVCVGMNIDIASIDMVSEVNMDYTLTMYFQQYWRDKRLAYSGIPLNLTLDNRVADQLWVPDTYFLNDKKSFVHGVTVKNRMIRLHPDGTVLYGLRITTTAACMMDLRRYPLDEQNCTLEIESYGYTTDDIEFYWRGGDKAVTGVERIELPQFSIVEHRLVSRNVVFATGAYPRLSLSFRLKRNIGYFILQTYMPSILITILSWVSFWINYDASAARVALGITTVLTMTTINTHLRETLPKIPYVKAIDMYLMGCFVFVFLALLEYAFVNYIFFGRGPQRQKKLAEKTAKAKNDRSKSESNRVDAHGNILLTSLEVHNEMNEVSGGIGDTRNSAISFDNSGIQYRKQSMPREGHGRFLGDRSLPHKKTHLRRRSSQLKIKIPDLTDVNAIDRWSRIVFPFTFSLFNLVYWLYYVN

[10] = target: T4, Gamma-aminobutyric acid receptor subunit beta-3 (Homo sapiens) (UniProt P28472); experiment: Binding affinity to human GABAA receptor beta3 assessed as photolabeling at 0.7 uM after 30 mins by Coomassie blue staining based fluorographic method relative to control; conditions: tested as the 3H-labelled form
T4 sequence (whole entry): T3 sequence (P28472 whole entry)

[11] = target: T5, Gamma-aminobutyric acid receptor subunit alpha-1 (Homo sapiens) (UniProt P14867); experiment: Binding affinity to human GABAA receptor alpha1 assessed as photolabeling at 0.7 uM after 30 mins by Coomassie blue staining based fluorographic method relative to control; conditions: tested as the 3H-labelled form
T5 sequence (whole entry): T1 sequence (P14867 whole entry)

[12] = target: T2, GABA-A receptor; alpha-1/beta-3/gamma-2 (Homo sapiens); experiment: Binding affinity to human GABAA receptor alpha1beta3gamma2 expressed in HEK293 TetR cells assessed as photolabeling at 0.7 uM after 30 mins in presence of 300 uM GABA by coomassie blue staining based fluorographic method; format: cell-based; conditions: tested as the 3H-labelled form
[13] = target: T2, GABA-A receptor; alpha-1/beta-3/gamma-2 (Homo sapiens); experiment: Induction of [3H]R-mTFD-MPAB photoincorporation at human GABAA receptor alpha1beta3gamma2 expressed in HEK293 TetR cells at 0.3 to 1 uM after 30 mins by liquid scintillation counting method; format: cell-based; in short: as §2
[14] = test system: Anura; experiment: Anesthetic activity in tadpole assessed as loss of righting reflexes; format: functional, organism-based
[15] = target: T2, GABA-A receptor; alpha-1/beta-3/gamma-2 (Homo sapiens); experiment: Induction of [3H]azietomidate photoincorporation at human GABAA receptor alpha1beta3gamma2 expressed in HEK293 TetR cells at 1 uM after 30 mins by liquid scintillation counting method relative to control; format: cell-based; in short: as §2
[16] = target: T2, GABA-A receptor; alpha-1/beta-3/gamma-2 (Homo sapiens); experiment: Binding affinity to human GABAA receptor alpha1beta3gamma2 expressed in HEK293 TetR cells assessed as photolabeling at 0.4 uM after 30 mins in presence of 300 uM GABA by coomassie blue staining based fluorographic method; format: cell-based; conditions: tested as the 3H-labelled form
[17] = target: T2, GABA-A receptor; alpha-1/beta-3/gamma-2 (Homo sapiens); experiment: Induction of [3H]R-mTFD-MPAB photoincorporation at human GABAA receptor alpha1beta3gamma2 expressed in HEK293 TetR cells at 10 uM after 30 mins by liquid scintillation counting method relative to control; format: cell-based; in short: as §2
[18] = test system: Anura; experiment: Anesthetic activity in tadpole assessed as loss of righting reflexes at 0.03 to 10 uM pretreated with tadpole followed by compound washout and transfer to fresh water measured up to 1 hr; format: functional, organism-based
[19] = target: T2, GABA-A receptor; alpha-1/beta-3/gamma-2 (Homo sapiens); experiment: Binding affinity to human GABAA receptor alpha1beta3gamma2 expressed in HEK293 TetR cells assessed as photolabeling at 0.4 uM after 30 mins in presence of 100 uM bicuculline by coomassie blue staining based fluorographic method; format: cell-based; conditions: tested as the 3H-labelled form
[20] = target: T2, GABA-A receptor; alpha-1/beta-3/gamma-2 (Homo sapiens); experiment: Binding affinity to human GABAA receptor alpha1beta3gamma2 expressed in HEK293 TetR cells assessed as photolabeling at 0.4 uM after 30 mins in presence of 300 uM GABA and 30 uM alphaxalone by coomassie blue staining based fluorographic method; format: cell-based; conditions: tested as the 3H-labelled form
[21] = target: T2, GABA-A receptor; alpha-1/beta-3/gamma-2 (Homo sapiens); experiment: Induction of [3H]R-mTFD-MPAB photoincorporation at human GABAA receptor alpha1beta3gamma2 expressed in HEK293 TetR cells at 30 uM after 30 mins by liquid scintillation counting method; format: cell-based
In short: (§5)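 Purified FLAG-tagged human α1β3γ2 GABAAR from tetracycline-inducible HEK293S cells, in 5 mM CHAPS/0.2 mM asolectin. Equilibrated 30 min at 4°C with 3 μM [3H]azietomidate or 1 μM [3H]R-mTFD-MPAB, then with test drug (final methanol 0.5%) for another 30 min at 4°C. Irradiated on ice at 365 nm for 30 min. Stained subunit bands excised from SDS-PAGE gels; 3H counted by liquid scintillation.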

[22] = target: T2, GABA-A receptor; alpha-1/beta-3/gamma-2 (Homo sapiens); experiment: Induction of [3H]azietomidate photoincorporation at human GABAA receptor alpha1beta3gamma2 expressed in HEK293 TetR cells at 30 uM after 30 mins by liquid scintillation counting method; format: cell-based; in short: as §5

Row | SMILES | fold change (FC) [1] | EC50 [2] [nM] | Ratio EC50 [5] | inhibition [8] | EC50 [9] [nM] | Activity [10] [%] | Activity [11] [%] | EC50 [14] [nM] | Activity [18] | other results
1 | CC(=O)[C@H]1CC[C@H]2[C@@H]3CC[C@H]4C[C@H](O)CC[C@]4(C)[C@H]3C3(C[C@]12C)N=N3 | 30 | 200 | 17 | Dose-dependent effect | 250 | 0.4 | 0.2 | 110 |  | Activity [3]: inactive; Activity [4]: Active; Activity [6]: Active; Activity [7]: Active; Activity [12]: Active; Activity [13]: Active
2 | CC(=O)[C@H]1CC[C@H]2[C@@H]3CC[C@H]4C[C@H](O)CC[C@]4(C)[C@H]3[C@@H](OC(=O)c3c(F)c(F)c(N=[N+]=[N-])c(F)c3F)C[C@]12C | 17 | 500 | 2.6 | Dose-dependent effect | 770 | 10 | 6 | 720 | inactive | Activity [15]: 50%; Activity [16]: Active; Activity [17]: 75%; Activity [19]: Active; Activity [20]: Active
3 | CC(=O)[C@H]1CC[C@H]2[C@@H]3CC[C@H]4C[C@H](O)CC[C@]4(C)[C@H]3C(=O)C[C@]12C [ALFAXALONE] |  |  |  | Dose-dependent effect |  |  |  | 1900 | inactive | Activity [21]: Active; Activity [22]: Active
